Screens: PubChem, The Scripps Research Institute Molecular Screening Center
OX1R antag-1 – blocks the human orexin 1 receptor; O43613; OX1R-expressing cells, FRET antagonist read-out; inhibition, % at 6.6 µM; hit rate 1.8% among 330,000; AID 485270; in the data active = inhibition mostly above about 38%, no sharp cut-off; inactive = mostly below about 40%;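 also: 0% = agonist challenge alone and 100% = reference antagonist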
Target sequence (O43613 whole entry, looked up): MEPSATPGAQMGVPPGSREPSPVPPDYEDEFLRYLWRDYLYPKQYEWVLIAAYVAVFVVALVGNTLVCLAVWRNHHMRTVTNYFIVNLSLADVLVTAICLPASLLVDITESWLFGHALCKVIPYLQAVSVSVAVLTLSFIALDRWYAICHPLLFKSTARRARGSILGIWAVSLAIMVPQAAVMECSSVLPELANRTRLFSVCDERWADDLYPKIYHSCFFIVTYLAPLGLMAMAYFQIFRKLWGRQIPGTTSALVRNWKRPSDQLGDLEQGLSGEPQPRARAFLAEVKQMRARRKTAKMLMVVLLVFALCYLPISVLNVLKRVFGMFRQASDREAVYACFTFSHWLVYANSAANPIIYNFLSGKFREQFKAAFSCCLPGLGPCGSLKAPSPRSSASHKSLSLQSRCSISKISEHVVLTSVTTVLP
TAAR1 ag – human TAAR1 agonism | Q96RJ0 | CHO RD-HGA16 TAAR1, Fluo-8 calcium fluorescence; vehicle wells 0%, saturating PEA agonist 100% | activation, % at 3 µM | hit rate 0.99% among 360,000 | AID 624467;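 active = activation above the mean activation of all test compounds in the run plus 3 SD, cut at about 38% in these data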
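Benchmarks: low control DMSO, high control PEA (EC100); System: CHO RD-HGA16 cells carrying human TAAR1 plus Gα16; Detection: Fluo-8 fluorescence, 5 s baseline then 140 s kinetic read; Schedule: 17-24 h plating, Fluo-8 75 min 37 °C, 30 min RT; Read-out basis: % activation from peak over basal fluorescence ratio, DMSO-to-PEA scaled.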
TAAR1 antag – antagonists of human TAAR1. AID 624466. CHO RD-HGA16 TAAR1, Fluo-8 calcium fluorescence, antagonist. inhibition, % at 3 µM. hit rate 1.5% among 360,000;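 active = inhibition above a per-plate cutoff, the mean inhibition of test compounds on that plate plus 3 SD, cut at about 49% in these data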;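 also: 0% = DMSO plus EC80 beta-PEA response and 100% = DMSO alone without agonist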
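Assay system: CHO-derived RD-HGA16 cells stably expressing human TAAR1 plus Gα16. Timing: 140 s kinetic read after compound, 140 s after agonist. Technique: kinetic Fluo-8 calcium fluorescence measurement. Measure: % inhibition of agonist calcium response.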
OX1R antag-2 – human HCRTR1 antagonism | CHO/OX1R cells, Fluo-8 calcium fluorescence, orexin A | inhibition, % at 5 µM | hit rate 0.43% among 330,000 | AID 434989;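 active = inhibition above its plate's threshold, mean inhibition of all tested compounds on the plate plus 3 SD, cut at about 37% in these data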;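 also: 0% = orexin A challenge wells and 100% = SB-334867-A antagonist wells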
CHO parental Ca – counter-screen for OX1R antagonists: effect in parental CHO cells | inhibition, % at 5.6 µM | hit rate 0.63% among 330,000 | parental CHO-K1, ATP-induced calcium, Fluo-8 fluorescence;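 active = inhibition above that plate's mean sample inhibition plus 3 SD, cut at about 26% in these data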;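 also: 0% = ATP-challenged DMSO wells and 100% = DMSO wells without ATP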
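Test system: parental CHO cells; detection: calcium-sensitive Fluo-8 fluorescence; evaluation: percent inhibition of calcium signal; also added: ATP as calcium-mobilizing challenge; repeats: one well per compound; control set: ATP-challenged DMSO wells low, unchallenged DMSO wells high; compound: single nominal dose of 5.6 µM per compound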
GPR7 antag – antagonists of human GPR7 (neuropeptides B/W receptor 1) | GPR7-expressing cells, fluorescence antagonist assay | inhibition, % at 4.4 µM | hit rate 1.1% among 290,000 | AID 1861; in the data active = inhibition above about 16%, passing the limit was not always enough;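 also: cells stimulated with the agonist NPW; 0% = agonist with vehicle and 100% = vehicle without agonist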
Target sequence (P48145 whole entry, looked up): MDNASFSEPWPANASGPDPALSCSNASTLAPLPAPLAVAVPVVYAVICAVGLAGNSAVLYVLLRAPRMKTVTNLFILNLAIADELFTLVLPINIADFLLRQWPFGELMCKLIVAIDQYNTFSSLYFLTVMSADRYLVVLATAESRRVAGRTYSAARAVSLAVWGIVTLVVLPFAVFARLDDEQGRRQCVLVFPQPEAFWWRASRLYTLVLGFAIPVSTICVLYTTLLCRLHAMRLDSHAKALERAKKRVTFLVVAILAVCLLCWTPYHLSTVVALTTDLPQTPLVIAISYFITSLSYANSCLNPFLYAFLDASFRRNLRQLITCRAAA
TAAR1 nonsel count – nonselective antagonism, TAAR1 counter-screen; shares compounds with TAAR1 antag; counterscreen cell line, calcium fluorescence, antagonist mode; inhibition, % at 3 µM; hit rate 77% among 2,400; AID 651780; in the data active = inhibition above about 22%;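 also: CHO-Ga16 host cells stimulated with ATP at an EC80 level; 0% = agonist EC80 plus vehicle and 100% = vehicle without agonist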
TAAR1 ant conf – human TAAR1 antagonism, confirmed; shares compounds with TAAR1 antag; TAAR1-expressing cells, fluorescence antagonist read-out; inhibition, % at 3 µM; hit rate 40% among 2,400; in the data active = inhibition above about 49%;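 also: CHO-Ga16 host cells challenged with agonist PEA near its EC80; 0% = agonist at EC80 plus vehicle and 100% = vehicle with no agonist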
Ga16 ag counter – counter-screen for TAAR1 antagonists: nonselective Ga16 agonists; shares compounds with TAAR1 antag; Ga16-expressing cells, calcium fluorescence, agonist counterscreen; activation, % at 3 µM; hit rate 18% among 2,400; AID 651953; in the data active = activation above about 12%;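 also: 0% = vehicle wells and 100% = saturating stimulus response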
TAAR1 ag count – activates human TAAR1 in antagonist counter-screen; shares compounds with TAAR1 antag; hTAAR1 cell line, fluorescence activation, agonist mode; activation, % at 3 µM; hit rate 2% among 2,400; in the data active = activation above about 37%;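 also: CHO cells stably expressing TAAR1 with calcium dye readout; 0% = DMSO vehicle and 100% = full agonist response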
* marks the source's active call; other numbers are inactive results; nt = not tested or not shown. Rows were chosen to be rich in hits. Some 4.6% of all compounds tested hit in one or more screens of this group.

SMILES	OX1R antag-1	TAAR1 ag	TAAR1 antag	OX1R antag-2	CHO parental Ca	GPR7 antag	TAAR1 nonsel count	TAAR1 ant conf	Ga16 ag counter	TAAR1 ag count
Cc1ccccc1NC(=O)CCN1C(=O)CSC1=O	8.1	-2.2	105.9*	-16.2	-12.2	-11.6	-6.2	-6.0	3.1	5.1
COc1ccc(Cl)cc1NC(=O)CN(C)C(=O)c1cc(-c2ccncc2)nc2ccccc12	24.6	19.0	74.1*	-3.7	-4.0	nt	42.4*	52.8*	15.1*	13.8
COC(=O)[C@]12CCCCC=C1N(Cc1cccc3ccccc13)C(=O)[C@H](CC(=O)N1CCCCC1)C2	nt	8.2	62.3*	nt	nt	nt	21.7*	42.4	6.7	10.0
COc1cccc2oc3cc(C#CC4(O)CCCCC4)ccc3c(=O)c12	46.9	22.1	56.7*	5.4	-27.6	-6.6	21.6*	31.9	7.5	16.8
Cc1noc(C)c1CSCC(=O)NCCN1C(=O)S/C(=C\c2ccccc2F)C1=O	22.4	12.9	56.1*	-30.4	-11.8	nt	35.2*	53.6*	13.0*	11.8
Cc1cc(C)cc(NC(=S)N2CCN(c3ncc(C(F)(F)F)cc3Cl)CC2)c1	4.0	4.2	-12.5	-0.8	-25.1	-5.7	nt	nt	nt	nt
CCOc1cc(NC(=S)NC)c(OCC)cc1NC(=O)c1cccs1	13.0	11.0	54.1*	-27.0	-18.4	-0.1	4.3	6.3	0.1	1.3
COc1cccc(NS(=O)(=O)c2ccc3c(c2)CCN3C(C)=O)c1	2.0	3.9	6.6	-7.6	4.8	-1.3	nt	nt	nt	nt
CSc1ccccc1C(=O)C1CCCN(C(=O)c2cncs2)C1 (centres undefined)	1.9	-0.6	-9.0	-19.2	-10.5	0.8	nt	nt	nt	nt
COc1ccc(NC(=O)N(C)[C@H]2C[C@H]3c4[nH]c5c(-c6ccccc6)cccc5c4CCN3C(=O)[C@H]2[C@H](C)O)cc1	nt	15.5	69.2*	nt	nt	nt	41.2*	53.0*	8.0	5.7
Cc1cc(=O)oc2c3c(cc(OCC(=O)NCc4ccco4)c12)OC(C)(C)CC3	10.8	-0.2	56.5*	-25.1	-5.6	7.8	23.8*	23.6	2.6	-1.5
COc1ccccc1N1CCN(C(=O)CSc2ncnc3scc(-c4ccccc4)c23)CC1	30.3	2.6	55.9*	-26.1	-39.1	-0.6	21.8*	33.4	4.9	9.9
O=C(C1CCCCC1)N1CCc2[nH]c3ccc(F)cc3c2C1	2.2	11.9	-12.4	-7.7	-8.7	-4.8	nt	nt	nt	nt
Cc1cc(Cl)ccc1NC(=S)NCCc1ccc(S(N)(=O)=O)cc1	25.8	8.2	4.2	-12.5	8.3	nt	nt	nt	nt	nt
COc1ccc(C)cc1NS(=O)(=O)c1ccc(NC(=O)CN(c2cc([N+](=O)[O-])ccc2C)S(C)(=O)=O)cc1	14.2	2.1	-2.4	4.3	28.2	16.7	nt	nt	nt	nt
CC(C)(C)S(=O)N1C[C@H]2CC(=O)C(CCO)=C2[C@@H]1CCO (some centres undefined)	nt	3.5	-9.5	nt	nt	nt	nt	nt	nt	nt
COc1ccc(S(=O)(=O)Cc2ccc(C(=O)N3CCN(c4ccc(Cl)cc4)CC3)o2)cc1	12.9	5.0	71.8*	9.8	40.5*	11.3	33.4*	35.8	8.5	6.9
COc1ccc(CCNC2=C(Cl)C(=O)N(CCc3ccccc3)C2=O)cc1OC	23.2	12.5	73.8*	-25.8	-13.7	-8.2	38.1*	45.8	7.8	4.1
COc1ccc(CCN2C(=O)c3cccc4c(C(=O)N5CCCCC5)ccc(c34)C2=O)cc1OC	14.5	20.6	61.3*	-23.0	-19.4	-2.6	36.5*	60.7*	12.4*	13.2
Oc1ccc(/C=N/Nc2nc(-c3cccnc3)nc3ccccc23)c(O)c1	6.1	14.6	80.9*	-14.0	-14.0	-14.6	23.1*	44.3	7.6	9.7
O=C(Nc1ccc(Cl)c(C(F)(F)F)c1)[C@@H]1CC=C[C@@H]2CCN(C3CCCCC3)C(=O)[C@@H]21	10.6	14.3	13.5	0.0	-9.2	nt	nt	nt	nt	nt
COc1cc(SC)ccc1C(=O)Nc1ccncc1	4.9	-1.8	-13.9	-19.7	-14.3	-2.9	nt	nt	nt	nt
Cc1c(-c2ccccc2)nc2ccccc2c1C(=O)OCC(=O)Nc1ncc(C(F)(F)F)cc1Cl	6.2	5.0	53.4*	-18.3	-25.4	-9.2	14.3	27.7	4.6	9.6
CCOC(=O)CSc1c(-c2ccc(Cl)cc2)[nH]c2ccccc12	25.5	-0.1	37.5	-33.2	3.0	-11.4	nt	nt	nt	nt
CC1=CC(C)[C@H](/C=N/n2c(=O)[nH]c3c([nH]c4ccc(Br)cc43)c2=O)C(C)C1 (some centres undefined)	8.1	1.8	10.6	-12.7	-1.9	-13.0	nt	nt	nt	nt
SMILES	OX1R antag-1	TAAR1 ag	TAAR1 antag	OX1R antag-2	CHO parental Ca	GPR7 antag	TAAR1 nonsel count	TAAR1 ant conf	Ga16 ag counter	TAAR1 ag count
COc1ccc(/C=C/C(=O)N2CCCc3ccccc32)cc1	35.7	8.9	12.4	-5.8	-16.0	-1.6	nt	nt	nt	nt
O=C(NC(=S)Nc1ccccc1N1CCCC1)c1ccco1	16.2	6.2	-9.0	-55.6	-16.7	-0.2	nt	nt	nt	nt
O=C(Nc1cccc(S(=O)(=O)C(F)F)c1)c1ccc(S(=O)(=O)N2CCCCC2)cc1	20.8	15.4	63.5*	-8.0	1.6	-5.4	35.3*	36.6	9.2	3.8
CSc1ccc(CN(C)C(=O)C(Cc2ccccc2)NC(=O)c2ccccc2)cc1 (centres undefined)	69.7*	9.0	82.5*	-0.9	-22.9	10.8	34.4*	57.2*	9.5	10.1
COc1ccc(OC)c(NC(=O)C2CCN(C(=O)C3CC(=O)N(c4ccc(C)cc4)C3)CC2)c1 (centres undefined)	9.6	3.3	-6.4	-31.1	-22.2	-12.4	nt	nt	nt	nt
O=C(Nc1cccnc1)c1cc(-c2ccc(Cl)cc2Cl)on1	13.2	4.7	-24.7	-11.9	-11.2	-9.6	nt	nt	nt	nt
COC(=O)CNC(=O)CN1C(=O)N(c2ccc(Cl)cc2)C(N(O)C(=O)Nc2ccc(Cl)cc2)C1(C)C (centres undefined)	13.2	18.7	0.3	-33.2	-25.8	-8.4	nt	nt	nt	nt
O=C1N[C@@H](c2ccccc2)COC(=O)[C@@H](Cc2ccc(F)cc2)C/C=C\C[C@H]1CC(=O)N(CCO)Cc1ccccc1	8.8	31.1	58.8*	16.3	-21.3	nt	36.5*	57.7*	13.6*	12.7
O=C(COC(=O)c1cccs1)c1ccc2c(c1)OCCO2	9.9	8.5	5.2	16.1	0.9	-3.7	nt	nt	nt	nt
COc1ccc(CNn2c(-c3cccc(C)c3)nc3ccccc3c2=O)cc1OC	20.9	17.2	58.7*	-28.4	-9.2	-22.2	24.3*	46.6	5.6	3.5
